In ChEMBL document CHEMBL4152245, “Design, synthesis and biological evaluation of benzo[cd]indol-2(1H)-ones derivatives as BRD4 inhibitors” (Eur J Med Chem, 2018):
The source made the active and inactive calls. The calls are words filed in the database; no cut-off is given here.

What was measured:
[1] = molecular target: T1, Bromodomain-containing protein 4 (Homo sapiens, UniProt O60885); experiment: (§1) Inhibition of His-tagged BRD4 bromodomain-1 (unknown origin) expressed in Escherichia coli BL21(DE3) using SGRGK(Ac)-GG-K(Ac)-GLG-K(Ac)-GGA-K(Ac)-RHRKVGG-K-Biotin as substrate preincubated for 15 mins followed by substrate addition measured after 10 mins by Alphascreen assay
Method in brief: (§2)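 His-tagged BRD4_BD1 purified by Ni-NTA, anion exchange and gel filtration, tag retained. Assay buffer: 20 mM HEPES pH 7.4, 0.1% BSA, 0.01% Triton X-100, 1 mM DTT. Protein preincubated with compound 15 min at room temperature, biotinylated tetra-acetyl peptide added for 10 min, then streptavidin donor and nickel chelate acceptor beads for 60 min. Compounds screened at 20 and 5 µM; IC50 from three independent experiments.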

[2] = molecular target: T1, Bromodomain-containing protein 4; experiment: as §1, with “BL21(DE3) at 100 uM” for “BL21(DE3)”, “assay relative to control” for “assay”
[3] = molecular target: T1, Bromodomain-containing protein 4; experiment: as §1, with “BL21(DE3) at 20 uM” for “BL21(DE3)”, “assay relative to control” for “assay”; method in brief: as §2
[4] = molecular target: T1, Bromodomain-containing protein 4; experiment: as §1, with “BL21(DE3) at 5 uM” for “BL21(DE3)”, “assay relative to control” for “assay”; method in brief: as §2
[5] = molecular target: T1, Bromodomain-containing protein 4; experiment: Binding affinity to His-tagged BRD4 bromodomain-1 (unknown origin) expressed in Escherichia coli BL21(DE3) assessed as change in melting temperature at 100 uM by SYPRO orange dye based thermal shift assay
Method in brief: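 Buffer of 20 mM HEPES pH 7.4, 100 mM NaCl and 1 mM DTT, with 5× SYPRO Orange and 5 µM BRD4_BD1. Compound at 100 µM or 0.5% DMSO, DMSO matched across wells. Heated at 2.5 °C/min from 25 to 95 °C. Tm compared with the DMSO control.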

[6] = molecular target: T1, Bromodomain-containing protein 4; experiment: Inhibition of BRD4 in human MV4-11 cells assessed as downregulation of Bcl2 mRNA expression after 6 hrs by RT-PCR analysis; format: cell-based
Method in brief: (§3)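 MV4-11 cells at 5×10⁵/mL treated 6 h with various compound concentrations or DMSO. c-Myc, Bcl-2 and CDK6 transcripts quantified by qRT-PCR, normalized to B2M by the ΔΔCt method.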

[7] = molecular target: T1, Bromodomain-containing protein 4; experiment: Inhibition of BRD4 in human MV4-11 cells assessed as downregulation of c-MYC mRNA expression after 6 hrs by RT-PCR analysis; format: cell-based; method in brief: as §3
[8] = molecular target: T1, Bromodomain-containing protein 4; experiment: Inhibition of BRD4 in human MV4-11 cells assessed as downregulation of CDK6 mRNA expression after 6 hrs by RT-PCR analysis; format: cell-based; method in brief: as §3
[9] = molecular target: T1, Bromodomain-containing protein 4; experiment: Inhibition of BRD4 in human MV4-11 cells assessed as downregulation of c-MYC protein expression after 6 hrs by Western blot analysis; format: cell-based
Method in brief: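 MV4-11 cells at 5×10⁵/mL treated 6 h with various compound concentrations or DMSO. Immunoblotted with anti-c-Myc (1:1000, 4 °C overnight), then anti-rabbit secondary (1:10000, 1 h, room temperature).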

[10] = molecular target: T1, Bromodomain-containing protein 4; experiment: Inhibition of BRD4 (unknown origin) by Alphascreen assay; method in brief: as §2

IC50 [1] [µM]	inhibition [3]	inhibition [4]	Structure (SMILES)	further results
69.2	8%	inactive	O=C1c2cccc3c(S(=O)(=O)N4CCCC4)ccc(c23)N1CCO	inhibition [2]: > 90%
–	4%	9%	CCN1C(=O)c2cccc3c(S(=O)(=O)N4CCC[C@@H]4CO)ccc1c23	–
–	89%	42%	CCN1C(=O)c2cccc3c(S(=O)(=O)N4CCC[C@@H]4C(=O)Nc4ccc(Cl)cc4)ccc1c23	–
–	45%	18%	CCN1C(=O)c2cccc3c(S(=O)(=O)N4CCC(NC(=O)OC(C)(C)C)CC4)ccc1c23	–
13.3	95%	57%	CCN1C(=O)c2cccc3c(S(=O)(=O)N4CC[C@@H](NC(=O)OC(C)(C)C)C4)ccc1c23	inhibition [2]: > 90%
–	51%	8%	CCN1C(=O)c2cccc3c(S(=O)(=O)N4CCC[C@@H]4C(=O)Nc4ccc(C)cc4)ccc1c23	–
–	25%	5%	CN1C(=O)c2cccc3c(S(=O)(=O)N4CCCC4)ccc1c23	–
23.1	4%	inactive	O=C(O)CN1C(=O)c2cccc3c(S(=O)(=O)N4CCCC4)ccc1c23	inhibition [2]: > 90%
–	66%	29%	CCN1C(=O)c2cccc3c(S(=O)(=O)NCCC(=O)OC)ccc1c23	–
–	71%	37%	CCN1C(=O)c2cccc3c(S(=O)(=O)N[C@@H](Cc4ccccc4)C(=O)OC)ccc1c23	–
1.02	100%	93%	CCN1C(=O)c2cccc3c(S(=O)(=O)N4CCC[C@@H]4C(=O)NN)ccc1c23	ΔTm [5]: 7.8 °C; inhibition [6]: Dose-dependent effect; inhibition [7]: Dose-dependent effect; inhibition [8]: Dose-dependent effect; inhibition [9]: Dose-dependent effect
–	61%	27%	CCN1C(=O)c2cccc3c(S(=O)(=O)N4CCC[C@@H]4C(=O)OC)ccc1c23	–
–	50%	7%	CCN1C(=O)c2cccc3c(S(=O)(=O)N4CCC[C@@H]4C(=O)NO)ccc1c23	–
–	–	–	Cc1sc2c(c1C)C(c1ccc(Cl)cc1)=C[C@@H](CC(=O)OC(C)(C)C)c1nnc(C)n1-2	IC50 [10]: 0.077 µM
42.2	82%	29%	CCN1C(=O)c2cccc3c(S(=O)(=O)N(CC)CC)ccc1c23	inhibition [2]: > 90%
–	inactive	inactive	CCN1C(=O)c2cccc3c(S(=O)(=O)N4CCC[C@@H](N)C4)ccc1c23	–
–	74%	23%	CCN1C(=O)c2cccc3c(S(=O)(=O)N4CCC(CN)CC4)ccc1c23	–
47.3	99%	58%	CCN1C(=O)c2cccc3c(S(=O)(=O)N4CCCCC4)ccc1c23	inhibition [2]: > 90%
12.7	9%	7%	CC(=O)N1C(=O)c2cccc3c(S(=O)(=O)N4CCCC4)ccc1c23	inhibition [2]: > 90%
–	63%	18%	CCN1C(=O)c2cccc3c(S(=O)(=O)N4CCC[C@@H]4C(=O)Nc4ccc(O)cc4)ccc1c23	–
–	16%	inactive	CCN1C(=O)c2cccc3c(S(=O)(=O)N4CCC(N)CC4)ccc1c23	–
–	20%	7%	CCN1C(=O)c2cccc3c(S(=O)(=O)N4CCC[C@H](NC(=O)OC(C)(C)C)C4)ccc1c23	–
–	80%	28%	CCN1C(=O)c2cccc3c(S(=O)(=O)N4CC[C@H](OC)C4)ccc1c23	–
–	39%	inactive	CCN1C(=O)c2cccc3c(S(=O)(=O)N4CCC[C@@H]4C(=O)Nc4ccccc4C)ccc1c23	–
–	14%	inactive	CCN1C(=O)c2cccc3c(S(=O)(=O)N4CCC[C@H](O)C4)ccc1c23	–
–	88%	35%	CCN1C(=O)c2cccc3c(S(=O)(=O)N4CC[C@H](O)C4)ccc1c23	–

IC50 [1] [µM]	inhibition [3]	inhibition [4]	Structure (SMILES)	further results
–	60%	41%	CCN1C(=O)c2cccc3c(S(=O)(=O)NCCC(=O)O)ccc1c23	–
11	15%	inactive	CCCN1C(=O)c2cccc3c(S(=O)(=O)N4CCCC4)ccc1c23	inhibition [2]: > 90%
–	inactive	inactive	CCN1C(=O)c2cccc3c(S(=O)(=O)N4CC[C@H](N)C4)ccc1c23	–
1.43	100%	87%	CCN1C(=O)c2cccc3c(S(=O)(=O)N4CCC[C@@H]4C(=O)Nc4ccccc4)ccc1c23	ΔTm [5]: 13.9 °C
–	18%	inactive	CCN1C(=O)c2cccc3c(S(=O)(=O)N4CCC(CNC(=O)OC(C)(C)C)CC4)ccc1c23	–
–	97%	55%	CCN1C(=O)c2cccc3c(S(=O)(=O)N4CCOCC4)ccc1c23	–
27.5	67%	21%	CCN1C(=O)c2cccc3c(S(=O)(=O)N4CC[C@@H](O)C4)ccc1c23	inhibition [2]: > 90%
50.7	88%	37%	CCN1C(=O)c2cccc3c(S(=O)(=O)N4CC[C@H](NC(=O)OC(C)(C)C)C4)ccc1c23	inhibition [2]: > 90%
–	53%	inactive	CCN1C(=O)c2cccc3c(S(=O)(=O)NCC(=O)O)ccc1c23	–
–	–	–	O=C(c1ccccc1)c1ccc(NS(=O)(=O)c2cccc(Br)c2)cc1	inhibition [2]: > 90%
1.55	100%	98%	CCN1C(=O)c2cccc3c(S(=O)(=O)NCCO)ccc1c23	ΔTm [5]: 13.2 °C
–	20%	9%	CCN1C(=O)c2cccc3c(S(=O)(=O)N4CCC[C@@H](NC(=O)OC(C)(C)C)C4)ccc1c23	–
–	89%	21%	CCN1C(=O)c2cccc3c(S(=O)(=O)N[C@H](C(=O)OC)C(C)C)ccc1c23	–
18.7	inactive	inactive	CN(C)C(=O)CN1C(=O)c2cccc3c(S(=O)(=O)N4CCCC4)ccc1c23	inhibition [2]: > 90%
–	12%	inactive	CCOC(=O)CNS(=O)(=O)c1ccc2c3c(cccc13)C(=O)N2CC	–
–	inactive	4%	CCN1C(=O)c2cccc3c(S(=O)(=O)N[C@@H](Cc4ccccc4)C(=O)O)ccc1c23	–
–	inactive	inactive	CCN1C(=O)c2cccc3c(S(=O)(=O)NCCCO)ccc1c23	–
–	82%	33%	CCN1C(=O)c2cccc3c(S(=O)(=O)Nc4ccccc4OC)ccc1c23	–
13.3	8%	17%	CCN1C(=O)c2cccc3c(S(=O)(=O)N4CC[C@@H](OC)C4)ccc1c23	inhibition [2]: > 90%
3.02	98%	66%	CCN1C(=O)c2cccc3c(S(=O)(=O)N4CCC[C@@H]4C(=O)O)ccc1c23	ΔTm [5]: 10.5 °C; inhibition [6]: Dose-dependent effect; inhibition [7]: Dose-dependent effect; inhibition [8]: Dose-dependent effect; inhibition [9]: Dose-dependent effect
–	inactive	inactive	CCN1C(=O)c2cccc3c(S(=O)(=O)N4CCC[C@@H]4C(=O)Nc4ccccc4O)ccc1c23	–
–	inactive	3%	CCN1C(=O)c2cccc3c(S(=O)(=O)N4CC[C@@H](N)C4)ccc1c23	–
–	inactive	inactive	CCN1C(=O)c2cccc3c(S(=O)(=O)N4CCC[C@H](N)C4)ccc1c23	–
–	inactive	inactive	CCN1C(=O)c2cccc3c(S(=O)(=O)N[C@H](C(=O)O)C(C)C)ccc1c23	–
–	22.4%	11%	CCN1C(=O)c2cccc3c(S(=O)(=O)N4CCC[C@H]4CO)ccc1c23	–
32.2	27%	9%	CCN1C(=O)c2cccc3c(S(=O)(=O)N4CCC[C@@H](O)C4)ccc1c23	inhibition [2]: > 90%
